Results from different studies.
ADORA3: Adenosine receptor A3 (ADORA3, Homo sapiens, UniProt P0DMS8)
DRD2: D(2) dopamine receptor (DRD2, Homo sapiens, UniProt P14416)
BRAF V600E: Serine/threonine-protein kinase B-raf (BRAF, Homo sapiens, UniProt P15056, V600E)

C#CCN1CCCn2c1nc1c2c(=O)n(C)c(=O)n1C — inhibition (ADORA3; ligand displacement, radioligand; 10 µM, cell membranes): 11%
CCC(=O)c1ccc(OCC(O)CN2CCN(S(=O)(=O)N3CCCCC3)CC2)cc1 (stereo not drawn) — inhibition (DRD2; enzyme activity, inhibitor; 10 µM): 6.8%
CCCCCC(C)N1CCCn2c1nc1c2c(=O)n(C)c(=O)n1C (stereo not drawn) — inhibition (ADORA3; ligand displacement, radioligand; 10 µM, cell membranes): 32%
CC(=O)N[C@H]1CSSC[C@@H](C(=O)N[C@H](Cc2c[nH]c3ccccc23)C(N)=O)NC(=O)[C@@H](Cc2ccccc2)NC(=O)[C@H](CCCNC(=N)N)NC1=O — inhibition (Melanocortin receptor 3 (MC3R, Homo sapiens, UniProt P41968); ligand displacement, radioligand; 10 µM, 40 min): 35%
Cc1ccc(C(C)C)c(OCC(O)CN2CCN(c3ccccc3F)CC2)c1 (stereo not drawn) — inhibition (DRD2; enzyme activity, inhibitor; 10 µM): 32.3%
CCCC(C)N1CCCn2c1nc1c2c(=O)n(C)c(=O)n1C (stereo not drawn) — inhibition (ADORA3; ligand displacement, radioligand; 10 µM, cell membranes): 17%
O=C1NCCCc2ccc(F)cc21 — inhibition (Protein mono-ADP-ribosyltransferase PARP16 (PARP16, Homo sapiens, UniProt Q8N5Y8); enzyme activity, inhibitor; 10 µM): 74%
COc1ccc(S(N)(=O)=O)cc1C(=O)NCCCN1CCN(c2ccccc2OC)CC1 — inhibition (DRD2; enzyme activity, inhibitor; 10 µM): 62.4%
COc1cc2c3c(c1OC)-c1cc4c(cc1CC3N(C)CC2)OCO4 (racemic) — inhibition (5-hydroxytryptamine receptor 1E (HTR1E, Homo sapiens, UniProt P28566); ligand displacement, radioligand; 10 µM): 62%
Cc1ccc(C(CS(=O)(=O)c2ccccc2)=NN=C2N=C(c3ccc(Br)cc3)CS2)cc1 — inhibition (BRAF V600E; enzyme activity, inhibitor, ATP luminescence; 10 nM): 43%
O=C1CC(N2CCN(Cc3ccccc3)CC2)C(=O)N1c1ccc2c(c1)OCCO2 (stereo not drawn) — inhibition (DRD2; enzyme activity, inhibitor; 10 µM): 34.1%
C=CCN1CCCn2c1nc1c2c(=O)n(C)c(=O)n1C — inhibition (ADORA3; ligand displacement, radioligand; 10 µM, cell membranes): 17%
NC(=S)NN=C(CS(=O)(=O)c1ccccc1)c1ccc(F)cc1 — inhibition (BRAF V600E; enzyme activity, inhibitor, ATP luminescence; 10 µM): 92%
CNC(=O)c1cc(Oc2ccc(NC(=O)Nc3ccc(Cl)c(C(F)(F)F)c3)cc2)ccn1 — inhibition (Tyrosine-protein kinase Blk (Blk, Mus musculus, UniProt P16277); enzyme activity, inhibitor; 0.3 µM): -25%
O=C(c1ccc(F)cc1)N(Cc1ccccc1)C1CCCCC1 — inhibition (ADORA3; cell-free assay; 10 µM): 4%
O=C(CSc1nc2nccnc2c(=O)n1CCc1ccccc1)Nc1nccs1 — inhibition (Phosphatidylinositol 4-kinase type 2-alpha (PI4K2A, Homo sapiens, UniProt Q9BTU6); enzyme activity, inhibitor; 10 µM): 9%
Cc1ccc(C(CS(=O)(=O)c2ccccc2)=NN=C2N=C(c3ccc(C)cc3)CS2)cc1 — inhibition (BRAF V600E; enzyme activity, inhibitor, ATP luminescence; 1 µM): 65%
Cc1ccc(Nc2nccc(N(C)c3ccc4c(C)n(C)nc4c3)n2)cc1S(N)(=O)=O — inhibition (Dual specificity mitogen-activated protein kinase kinase 4 (Map2k4, Mus musculus, UniProt P47809); enzyme activity, inhibitor; 10 µM): 63%
CC(C)(C)c1nc(-c2cccc(NS(=O)(=O)c3c(F)cccc3F)c2F)c(-c2ccnc(N)n2)s1 — inhibition (BRAF V600E; enzyme activity, inhibitor, ATP luminescence; 0.1 µM): 58%
CCN(Cc1ccccc1C(F)(F)F)C(=O)C1CCN(S(=O)(=O)c2ccc3[nH]ncc3c2)CC1 — inhibition (ADORA3; ligand displacement, radioligand; 10 µM): 14%
Cc1ccc(C(CS(=O)(=O)c2ccccc2)=NNc2nc(C)c(N=Nc3cccc(C)c3)s2)cc1 — inhibition (BRAF V600E; enzyme activity, inhibitor, ATP luminescence; 1 µM): 81%
O=C(Nc1ccc(S(=O)(=O)N2CCC(Cl)CC2)cc1)c1ccc([N+](=O)[O-])o1 — inhibition (Neuropeptide Y receptor type 1 (NPY1R, Homo sapiens, UniProt P25929); ligand displacement, radioligand; 10 µM): 7%
Cc1ccc(C(CS(=O)(=O)c2ccccc2)=NNC2=NC(=O)C(=NNc3ccccc3)S2)cc1 — inhibition (BRAF V600E; enzyme activity, inhibitor, ATP luminescence; 10 µM): 89%
CN(C(=O)N(C)C1C2CC3CC(C2)CC1C3)c1ccc(F)c(F)c1F (stereo not drawn) — inhibition (ephB (Mycobacterium tuberculosis, UniProt I6YC03); enzyme activity, inhibitor; 10 nM): < 1%
